Results from ChEMBL document CHEMBL5214999, “Identification and Optimization of a Ligand-Efficient Benzoazepinone Bromodomain and Extra Terminal (BET) Family Acetyl-Lysine Mimetic into the Oral Candidate Quality Molecule I-BET432” (J Med Chem, 2022).
Values after ≈ are worked out from the molar mass of the structure shown.

What was measured:
[1] = target: T1, Bromodomain-containing protein 4 (Homo sapiens, UniProt O60885); experiment: Inhibition of BRD4 BD2 (unknown origin) measured by TR-FRET assay
[2] = target: T1, Bromodomain-containing protein 4; experiment: Inhibition of BRD4 BD1 (unknown origin) measured by TR-FRET assay
[3] = Intrinsic clearance in human hepatocytes measured after 120 mins by LC-MS/MS analysis; type: ADME, cell-based, Hepatocyte; details: 2 h
[4] = Intrinsic clearance in dog hepatocytes incubated upto 45 mins by LC-MS/MS analysis; type: ADME, cell-based, Canis lupus familiaris, Hepatocyte; details: 0.75 h
[5] = Artificial membrane permeability of the compound; type: ADME; details: PAMPA; read-out: permeability
[6] = Lipophilicity, logD of compound at pH 7.4 by Chromatography; type: physicochemical; details: buffer
[7] = Intrinsic clearance in rat hepatocytes after 60 mins by LC-MS/MS analysis; type: ADME, cell-based, Hepatocyte; details: 1 h
C-C motif chemokine 2 = C-C motif chemokine 2 (Homo sapiens, UniProt P13500); experiment: Inhibition of MCP-1 in LPS-stimulated human whole blood incubate for 24 hrs by immuno assay; type: tissue-based
[8] = Solubility of the compound in saline by CLND method; type: physicochemical
[9] = target: Voltage-gated inwardly rectifying potassium channel KCNH2 (Homo sapiens, UniProt Q12809); experiment: Inhibition of hERG; type: toxicity
[10] = Solubility of the compound at pH 6.5 in fast state simulated intestinal fluid incubated for 16 hrs by HPLC analysis; type: physicochemical; details: fasted state simulated intestinal fluid
Cytochrome P450 3A4 = Cytochrome P450 3A4 (Homo sapiens, UniProt P08684); experiment: Inhibition of CYP3A4 (unknown origin); type: ADME
[11] = Unbound clearance in Wistar Han rat blood at 3.1 mg/kg, po or 1 mg/kg, iv measured upto 24 hrs by LC-MS/MS analysis; type: ADME, organism-based; details: in vivo
Method in brief: (§1)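 Male Wistar Han rats and beagle dogs were dosed iv as a 1 h infusion in DMSO with 10% (w/v) Kleptose HPB in saline (2%:98% or 5%:95% v/v). Oral doses were given in 1% (w/v) methylcellulose (400 cps) aqueous suspension. Oral values are means of n = 3 and iv values n = 1 unless otherwise noted.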

[12] = Volume of distribution at steady state in Wistar Han rat at 3.1 mg/kg, po or 1 mg/kg, iv measured upto 24 hrs by LC-MS/MS analysis; type: ADME, organism-based; details: in vivo, read-out: Vdss; method in brief: as §1
[13] = Clearance in Wistar Han rat blood at 3.1 mg/kg, po or 1 mg/kg, iv measured upto 24 hrs by LC-MS/MS analysis; type: ADME, organism-based; details: whole blood; method in brief: as §1
[14] = Half-life in Wistar Han rat at 3.1 mg/kg, po or 1 mg/kg, iv measured upto 24 hrs by LC-MS/MS analysis; type: ADME, organism-based; details: in vivo; method in brief: as §1
[15] = Oral bioavailability in Wistar Han rat at 3.1 mg/kg measured upto 24 hrs by LC-MS/MS analysis; type: ADME, organism-based; details: in vivo; method in brief: as §1
[16] = Unbound volume of distribution at steady state in Wistar Han rat at 3.1 mg/kg, po or 1 mg/kg, iv measured upto 24 hrs by LC-MS/MS analysis; type: ADME, organism-based; details: in vivo; method in brief: as §1

C-C motif chemokine 2, sequence (P13500 whole entry): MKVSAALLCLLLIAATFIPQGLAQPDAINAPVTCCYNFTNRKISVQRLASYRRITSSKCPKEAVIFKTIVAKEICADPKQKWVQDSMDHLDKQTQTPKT
Voltage-gated inwardly rectifying potassium channel KCNH2, sequence (Q12809 whole entry): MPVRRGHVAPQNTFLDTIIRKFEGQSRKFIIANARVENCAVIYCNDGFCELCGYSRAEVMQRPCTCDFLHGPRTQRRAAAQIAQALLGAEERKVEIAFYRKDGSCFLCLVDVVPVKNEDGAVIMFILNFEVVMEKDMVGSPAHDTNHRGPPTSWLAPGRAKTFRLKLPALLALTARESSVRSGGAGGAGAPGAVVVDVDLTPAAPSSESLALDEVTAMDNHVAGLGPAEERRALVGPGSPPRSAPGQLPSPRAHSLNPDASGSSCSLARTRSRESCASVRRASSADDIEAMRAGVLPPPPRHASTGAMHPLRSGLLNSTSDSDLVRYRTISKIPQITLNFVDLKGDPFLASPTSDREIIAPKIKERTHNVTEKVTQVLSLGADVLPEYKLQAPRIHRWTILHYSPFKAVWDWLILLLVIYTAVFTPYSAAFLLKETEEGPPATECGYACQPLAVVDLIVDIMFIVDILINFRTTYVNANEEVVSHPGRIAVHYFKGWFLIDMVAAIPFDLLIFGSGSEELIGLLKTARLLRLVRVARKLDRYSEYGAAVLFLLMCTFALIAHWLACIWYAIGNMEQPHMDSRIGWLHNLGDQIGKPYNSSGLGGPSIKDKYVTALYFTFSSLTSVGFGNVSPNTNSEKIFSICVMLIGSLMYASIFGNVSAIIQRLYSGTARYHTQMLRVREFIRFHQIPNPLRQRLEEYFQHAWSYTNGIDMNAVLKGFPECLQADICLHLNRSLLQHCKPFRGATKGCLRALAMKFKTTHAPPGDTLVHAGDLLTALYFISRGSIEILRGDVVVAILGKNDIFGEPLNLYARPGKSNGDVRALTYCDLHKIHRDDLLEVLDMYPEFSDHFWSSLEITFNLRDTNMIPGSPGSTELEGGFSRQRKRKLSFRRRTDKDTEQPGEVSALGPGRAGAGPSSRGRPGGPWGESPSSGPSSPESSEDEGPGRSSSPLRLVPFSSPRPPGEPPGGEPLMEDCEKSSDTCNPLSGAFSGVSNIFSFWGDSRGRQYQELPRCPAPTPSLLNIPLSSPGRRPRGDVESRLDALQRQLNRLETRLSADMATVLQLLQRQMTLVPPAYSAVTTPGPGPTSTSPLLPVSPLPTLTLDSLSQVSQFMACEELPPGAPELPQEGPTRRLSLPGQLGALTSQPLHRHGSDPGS
Cytochrome P450 3A4, sequence (P08684 whole entry): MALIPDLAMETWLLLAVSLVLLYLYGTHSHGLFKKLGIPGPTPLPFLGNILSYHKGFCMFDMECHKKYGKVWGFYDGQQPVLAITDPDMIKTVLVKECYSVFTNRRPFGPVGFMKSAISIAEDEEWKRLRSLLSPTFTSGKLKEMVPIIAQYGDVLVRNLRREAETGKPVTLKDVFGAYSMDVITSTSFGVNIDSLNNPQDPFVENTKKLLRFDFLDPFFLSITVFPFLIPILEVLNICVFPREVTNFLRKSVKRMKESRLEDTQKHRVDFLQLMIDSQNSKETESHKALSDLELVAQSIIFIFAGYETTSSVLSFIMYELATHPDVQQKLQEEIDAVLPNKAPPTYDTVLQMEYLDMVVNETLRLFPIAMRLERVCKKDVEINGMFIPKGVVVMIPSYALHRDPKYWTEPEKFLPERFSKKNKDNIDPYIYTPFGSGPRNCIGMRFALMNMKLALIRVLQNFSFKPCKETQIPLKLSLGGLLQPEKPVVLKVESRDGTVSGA

| SMILES | IC50 [1] [nM] | IC50 [2] [nM] | Papp [5] [×10⁻⁶ cm/s] | chromatographic logD [6] | IC50 (C-C motif chemokine 2) [nM] | solubility kinetic [8] [µg/mL] | other results |
| --- | --- | --- | --- | --- | --- | --- | --- |
| COC[C@@H](C)n1c(C2CCOCC2)nc2cnc3cc(-c4c(C)noc4C)c(OC)cc3c21 | 126 | 39.8 |  |  |  |  |  |
| CC(=O)N1CCCc2ccccc21 | 126000 | 251000 |  |  |  |  |  |
| CCOc1ccc2c(c1)C(c1cnn(C)c1)=CN(C)C(=O)[C@@H]2C | 7.94 | 10 | 57 | 4.1 | 20 | 143 (≈ 459 µM) | CLH [3]: 9.14 mL/min/g; CLH [4]: < 0.65 mL/min/g; CLH [7]: 72.36 mL/min/g |
| COc1cc2c(cc1OC)CC(=O)N(C)C=C2 | 10000 | 2000 |  | 2.6 |  |  |  |
| C[C@H]1C(=O)N(C)C=Cc2cc(C(CO)CO)ccc21 | 2000 | 398 | 3 | 1.2 | 631 | ≥ 209 |  |
| COc1cc2c(cc1OC)[C@@H](C)C(=O)N(C)C=C2 | 631 | 158 | 89 | 3.4 |  | ≥ 139 | IC50 [9]: > 50100 nM; CLH [3]: < 0.45 mL/min/g; CLH [4]: 2.64 mL/min/g; solubility at 16 h [10]: > 1000 µg/mL; CLH [7]: 6.35 mL/min/g; IC50 (Cytochrome P450 3A4): > 39800 nM |
| CCS(=O)(=O)c1ccc2c(c1)C(c1ccncc1)=CN(C)C(=O)C2C (racemic) | 1580 | 631 | 35 | 2.8 | 1260 | 128 (≈ 359 µM) |  |
| C[C@H]1C(=O)N(C)C=Cc2ccccc21 (racemic) | 5010 | 1580 | 100 | 4.3 | 5010 | ≥ 86 |  |
| CCS(=O)(=O)c1ccc2c(c1)C(c1ccccc1)=CN(C)C(=O)C2C (racemic) | 501 | 251 | 100 | 5.1 | 1580 | ≥ 146 |  |
| CCS(=O)(=O)c1ccc2c(c1)C=CN(C)C(=O)[C@@H]2C (racemic) | 1260 | 200 | 42 | 3.1 | 398 |  |  |
| CCOc1ccc2c(c1)C(c1cn(C)cn1)=CN(C)C(=O)[C@@H]2C | 25.1 | 31.6 | 69 | 3.6 | 50.1 | 117 (≈ 376 µM) |  |
| Cc1nc(C2=CN(C)C(=O)[C@H](C)c3ccc(OCCO)cc32)c[nH]1 | 31.6 | 20 | < 0.3 | 1.5 | 39.8 | ≥ 185 |  |
| CCOc1ccc2c(c1)C(c1c[nH]cn1)=CN(C)C(=O)[C@@H]2C | 10 | 10 | 46 | 2.7 | 50.1 | ≥ 131 |  |
| C[C@H]1C(=O)N(C)C=Cc2cc(OC(CO)CO)ccc21 | 1260 | 398 | 4.2 | 1.3 | 631 | ≥ 142 |  |
| Cc1nnc(C)n1-c1ccccc1 | > 50100 | > 50100 |  |  |  |  |  |
| C[C@H]1C(=O)N(C)C=Cc2cc(CC3CCOCC3)ccc21 | 316 | 63.1 | 71 | 5.4 | 631 | ≥ 111 |  |
| CCOc1ccc2c(c1)C(c1cn[nH]c1)=CN(C)C(=O)[C@@H]2C | 3.98 | 6.31 | 37 | 3.4 | 25.1 | ≥ 115 |  |
| C[C@H]1C(=O)N(C)C=C(c2cn[nH]c2)c2cc([C@H](O)CO)ccc21 | 25.1 | 15.8 | 0.8 | 0.8 | 39.8 |  | CLH [3]: 0.52 mL/min/g; CLH [4]: < 0.65 mL/min/g; solubility at 16 h [10]: > 1000 µg/mL; CL free [11]: 75 mL/min/kg; CLH [7]: < 0.8 mL/min/g; Vd [12]: 1 L/kg; clearance [13]: 43 mL/min/kg; half-life [14]: 24.6 min; bioavailability [15]: 19%; Vduss [16]: 1.8 L/kg |
| Cc1cc(-c2ccccc2)cn(C)c1=O | 10000 | 3160 |  |  |  |  |  |
